Experimental findings from ChEMBL document CHEMBL1145458, “Novel vanilloid receptor-1 antagonists: 1. Conformationally restricted analogues of trans-cinnamides” (J Med Chem, 2007) are described below.

Calls of active or inactive are those of the source. No cut-off for these calls is given here. A value given as a limit tells only on which side of the number the result lay.

The target of data set [1] is T1, Transient receptor potential cation channel subfamily V member 1 (Homo sapiens, UniProt Q8NER1). In words: Agonist activity at TRPV1 expressed in CHO cells. It counts as functional, cell-based.
T1 sequence (Q8NER1 whole entry): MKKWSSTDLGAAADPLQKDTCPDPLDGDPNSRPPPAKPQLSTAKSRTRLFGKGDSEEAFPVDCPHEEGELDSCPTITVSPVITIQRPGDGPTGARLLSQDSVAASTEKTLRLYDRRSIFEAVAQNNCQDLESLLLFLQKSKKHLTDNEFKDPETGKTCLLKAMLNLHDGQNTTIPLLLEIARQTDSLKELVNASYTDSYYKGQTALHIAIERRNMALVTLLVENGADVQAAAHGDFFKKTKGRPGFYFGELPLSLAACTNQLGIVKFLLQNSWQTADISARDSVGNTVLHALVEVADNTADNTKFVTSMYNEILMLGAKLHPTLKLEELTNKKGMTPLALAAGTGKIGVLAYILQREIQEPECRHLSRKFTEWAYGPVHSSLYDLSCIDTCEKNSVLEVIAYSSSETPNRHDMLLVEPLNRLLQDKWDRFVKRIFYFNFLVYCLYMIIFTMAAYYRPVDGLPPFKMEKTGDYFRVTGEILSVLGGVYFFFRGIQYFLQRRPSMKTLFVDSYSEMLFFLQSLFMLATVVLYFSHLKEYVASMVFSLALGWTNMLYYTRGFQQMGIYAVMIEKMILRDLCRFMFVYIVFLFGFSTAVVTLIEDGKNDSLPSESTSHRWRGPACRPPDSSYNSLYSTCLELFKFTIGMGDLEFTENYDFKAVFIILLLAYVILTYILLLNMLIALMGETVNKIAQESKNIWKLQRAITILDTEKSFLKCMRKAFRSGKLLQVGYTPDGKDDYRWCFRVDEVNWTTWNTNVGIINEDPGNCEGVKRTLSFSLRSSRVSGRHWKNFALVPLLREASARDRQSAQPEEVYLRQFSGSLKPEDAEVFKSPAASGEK
For data set [2], the target named is T2, Transient receptor potential cation channel subfamily V member 1 (Rattus norvegicus, UniProt O35433). In words: Antagonist activity at rat TRPV1 expressed in CHO cells assessed as inhibition of acid-induced calcium influx. It is filed as functional, cell-based. The method, boiled down:
(§1)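 CHO cells stably transfected with human or rat TRPV1 were preincubated with compound for 2 min at room temperature. After washout, uptake was read by scintillation counting. IC50 values come from inhibition curves, averaging at least two experiments run in triplicate.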

Data set [3] has as its target T2, Transient receptor potential cation channel subfamily V member 1. The data set is described as follows: Antagonist activity at rat TRPV1 expressed in CHO cells assessed as inhibition of capsaicin-induced calcium influx. It counts as functional, cell-based. Summed up: (§2)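 Human or rat TRPV1-CHO cells were preincubated with compound for 2 min at room temperature in HBSS with 0.1 mg/mL BSA and 1 mM HEPES pH 7.4. Cells were washed and radioactivity counted. IC50 is the mean of at least two experiments, triplicate per concentration, ±SEM.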

Data set [4] has as its target T1, Transient receptor potential cation channel subfamily V member 1. The data set is described as follows: Antagonist activity at human TRPV1 expressed in CHO cells assessed as inhibition of acid-induced calcium influx. It counts as functional, cell-based. Summed up:
as §1

Data set [5] shares this target. The data set is described as follows: Antagonist activity at human TRPV1 expressed in CHO cells assessed as inhibition of capsaicin-induced calcium influx. It is filed as functional, cell-based. The method, boiled down: as §2
Data set [6] is described as follows: Cmax in Sprague-Dawley rat at 5 mg/kg, po. It counts as ADME, organism-based. Further details: dose 5 mg/kg, route oral. The conditions noted are these: in vivo. Summed up: (§3)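 Sprague-Dawley rats were dosed orally at 5 mg/kg as a suspension in 5% Tween 80 in Oraplus. Cmax, tmax, AUC0-∞ and oral bioavailability were determined. Values are means of n = 2 animals per study, or of five studies.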

The nature of data set [7]: Tmax in Sprague-Dawley rat at 5 mg/kg, po. Also noted: dose 5 mg/kg, route oral. The conditions noted are these: in vivo. It counts as ADME, organism-based. Summed up:
as §3

The nature of data set [8]: AUC (0-infinity) in Sprague-Dawley rat at 2 mg/kg, iv. It counts as ADME, organism-based. Also noted: time infinity, dose 2 mg/kg, route intravenous. The conditions noted are these: plasma. The method, boiled down: (§4)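 Male Sprague-Dawley rats received a single intravenous dose of 2 mg/kg given as a solution in DMSO. Plasma AUC0-∞, clearance, Vss and t1/2 were derived. Values are means of n = 2 animals per study, or of four studies.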

A short description of data set [9]: Volume of distribution at steady state in Sprague-Dawley rat at 2 mg/kg, iv. Further details: dose 2 mg/kg, route intravenous. It counts as ADME, organism-based. Conditions: in vivo, read-out: Vss. Summed up: as §4
The nature of data set [10]: Clearance in Sprague-Dawley rat at 2 mg/kg, iv. It counts as ADME, organism-based. Also noted: dose 2 mg/kg, route intravenous. The conditions noted are these: in vivo. Summed up:
as §4

Data set [11] can be described thus: Half life in Sprague-Dawley rat at 2 mg/kg, iv. It is filed as ADME, organism-based. Also noted: dose 2 mg/kg, route intravenous. Conditions: in vivo. Summed up: as §4
Data set [12] can be described thus: AUC (0-infinity) in Sprague-Dawley rat at 5 mg/kg, po. It is filed as ADME, organism-based. The conditions noted are these: plasma. Also noted: time infinity, dose 5 mg/kg, route oral. Summed up: as §3
Data set [13] in a line: Bioavailability in Sprague-Dawley rat at 5 mg/kg, po. It counts as ADME, organism-based. The conditions noted are these: in vivo. Summed up: as §3
Data set [14] is described as follows: AUC (0-infinity) in Sprague-Dawley rat at 3 mg/kg, iv. It is filed as ADME, organism-based. Further details: time infinity, dose 3 mg/kg, route intravenous. The conditions noted are these: plasma.
A further data set has as its system Rattus norvegicus. The data set is described as follows: Blockade of capsaicin-induced hypothermic response in Sprague-Dawley rat at 40 mg/kg, po. It counts as functional, organism-based. Also noted: dose 40 mg/kg. The method, boiled down:
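Male Sprague-Dawley rats (175–250 g) had core temperature monitored by radiotelemetry, with a 30 min baseline. Compound or vehicle was given by oral gavage in OraPlus/5% Tween-80 (5 mL/kg), at 40 mg/kg p.o., n = 8 per group. After 90 min, capsaicin 10 mg/kg or vehicle was injected intraperitoneally.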

T2 sequence (O35433 whole entry): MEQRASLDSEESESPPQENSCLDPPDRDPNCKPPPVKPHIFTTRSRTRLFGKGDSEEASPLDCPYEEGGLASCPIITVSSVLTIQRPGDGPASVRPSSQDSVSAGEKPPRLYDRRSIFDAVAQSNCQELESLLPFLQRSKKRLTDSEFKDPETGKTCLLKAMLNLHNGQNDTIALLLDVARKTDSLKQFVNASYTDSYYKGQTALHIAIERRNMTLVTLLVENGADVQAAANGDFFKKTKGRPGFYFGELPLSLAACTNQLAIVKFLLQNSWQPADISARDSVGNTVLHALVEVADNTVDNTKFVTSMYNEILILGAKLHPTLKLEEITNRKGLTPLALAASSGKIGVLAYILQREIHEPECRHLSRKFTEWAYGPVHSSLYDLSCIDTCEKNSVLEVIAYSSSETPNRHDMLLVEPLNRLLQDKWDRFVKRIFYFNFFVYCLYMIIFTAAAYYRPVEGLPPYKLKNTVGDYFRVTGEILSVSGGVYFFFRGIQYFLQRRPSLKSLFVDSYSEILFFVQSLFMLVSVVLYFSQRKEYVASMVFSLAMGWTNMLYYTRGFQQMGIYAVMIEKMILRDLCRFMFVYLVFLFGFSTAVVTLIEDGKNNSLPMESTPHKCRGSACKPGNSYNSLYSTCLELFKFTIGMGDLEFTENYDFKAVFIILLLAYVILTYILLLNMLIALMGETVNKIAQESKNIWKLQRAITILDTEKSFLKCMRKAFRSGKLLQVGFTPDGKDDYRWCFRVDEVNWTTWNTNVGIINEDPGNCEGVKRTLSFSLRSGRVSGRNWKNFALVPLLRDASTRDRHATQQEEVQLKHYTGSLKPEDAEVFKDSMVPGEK

The term EC50 denotes the concentration that produces a half-maximal response. Read a high EC50 as weaker potency. For orientation: IC50 means the concentration needed to halve the response being measured. Regarding `CN(c1ccc2c(c1)OCCO2)c1cc(-c2ccc(C(C)(C)C)cc2)ncn1`, the EC50 in data set [1] was > 4000 nM. Besides, the IC50 in [2] was 2200 nM; in [3], > 4000 nM.
The Cmax is the peak of the concentration-time curve. By Tmax is commonly meant the time from dosing to the highest level. As a reminder, the AUC(0-inf) is the area under the concentration-time curve extrapolated to infinity. A higher AUC(0-inf) goes with high exposure. Usually clearance stands for the volume of plasma or blood freed of the substance per unit of time. A low value points to a low capacity for elimination. One may read the half-life as the time in which the quantity being followed falls by half. What is called bioavailability is dose-corrected exposure relative to a reference, in per cent. A higher bioavailability goes with good availability. Consider `FC(F)(F)c1ccc(-c2cc(Nc3ccc4cccnc4c3)ncn2)cc1`, for which the values for the IC50 in [4], in data set [5] and in data set [2] were 0.3 nM, 0.6 nM and 6.6 nM, respectively. For the same compound, the EC50 in data set [1] is > 4000 nM. For the same compound, in data set [6], the Cmax was 26 ng/mL. Besides, in data set [7], the Tmax amounted to 5 h. For the same compound, the values for the AUC(0-inf) in [8] and in [12] were 320 ng·h/mL and 94 ng·h/mL, respectively. Also, the Vd in data set [9] worked out at 3 L/kg. The clearance in data set [10] was 51.7 mL/min/kg. This compound gave a half-life in [11] of 1.7 h. Moreover, the bioavailability in data set [13] was determined as 6%.
For the compound `CC(C)(C)c1ccc(-c2cc(Cc3ccc4c(c3)OCCO4)ncn2)cc1`, the EC50 in [1] was > 4000 nM. The IC50 in data set [2] was > 4000 nM; in [3], 914 nM.
Take `CC(C)(C)c1ccc(-c2ccnc(Nc3ccc4c(c3)OCCO4)n2)cc1`: in data set [1], the EC50 was > 4000 nM. The IC50 in [2] and in data set [3] was > 4000 nM throughout.
In the case of `FC(F)(F)c1ccc(-c2cc(Nc3ccc4c(c3)OCCO4)ncn2)cc1`, the IC50 in data set [4] was 250 nM; in data set [5], 120 nM; in [2] it was 1200 nM; in data set [3] it was 430 nM. Besides, in [1], the EC50 is > 4000 nM.
Regarding `CC(C)(C)c1ccc(-c2cc(Sc3ccc4c(c3)OCCO4)ncn2)cc1`, the EC50 in [1] is > 4000 nM. Also, the IC50 in data set [2] and in [3] was > 4000 nM throughout.
For `CC(C)(C)c1ccc(-c2cc(Oc3ccc4c(c3)OCCO4)ncn2)cc1`, in [1], the EC50 was > 4000 nM. In addition, the 50% inhibitory concentration (IC50) in data set [2] is 670 nM.
As to `CC(C)(C)c1ccc(/C=C/C(=O)Nc2ccc3c(c2)OCCO3)cc1`, the AUC(0-inf) in [14] amounted to 680 ng·h/mL. The EC50 in data set [1] is > 4000 nM.
Consider `CC(C)(C)c1ccc(-c2cncc(Nc3ccc4c(c3)OCCO4)n2)cc1`, for which, in data set [1], the EC50 was > 4000 nM. For the same compound, the IC50 in data set [2] and in data set [3] was > 4000 nM each time.
In the case of `CC(C)(C)c1ccc(-c2cccc(Nc3ccc4c(c3)OCCO4)n2)cc1`, the EC50 in data set [1] was > 4000 nM. The IC50 in [2] and in data set [3] was > 4000 nM in each case.
With `CC(C)(C)c1ccc(-c2cc(Nc3ccc4c(c3)OCCO4)ncn2)cc1`, the IC50 in data set [4] was 270 nM; in data set [5], 51 nM; in data set [2] it was 680 nM; in data set [3], 120 nM. Moreover, the EC50 in data set [1] was > 4000 nM.
For the compound `CC(C)(C)c1ccc(Cc2cccn(-c3ccc4c(c3)OCCO4)c2=O)cc1`, the EC50 in data set [1] was > 4000 nM. Also, the IC50 in data set [2] and in [3] was > 4000 nM in each case.
In the case of `CC(C)(C)c1ccc(-c2cncc(Nc3ccc4c(c3)OCCO4)c2)cc1`, the EC50 in [1] is > 4000 nM. Further, the IC50 in data set [2] was > 4000 nM; in data set [3], 1210 nM.
`CC(C)(C)c1ccc(-c2cccc(Nc3ccc4c(c3)OCCO4)c2)cc1`: the EC50 in [1] is > 4000 nM. For the same compound, the concentration for half-maximal inhibition (IC50) in data set [2] and in [3] was > 4000 nM each time.
As to `CC(C)(C)c1ccc(-c2cc(Nc3ccc4c(c3)OCCO4)cnn2)cc1`, the EC50 in data set [1] is > 4000 nM. The IC50 in [2] is > 4000 nM; in data set [3], 840 nM.
For `CC(C)(C)c1ccc(-c2ccnc(Nc3ccc4c(c3)OCCO4)c2)cc1`, the EC50 in data set [1] was > 4000 nM. The IC50 in [2] amounted to 1300 nM; in data set [3], 230 nM.
As for `CC(C)(C)c1ccc(-c2cc(Nc3ccc4cccnc4c3)ncn2)cc1`, the IC50 in data set [4] worked out at 6.9 nM; in [5], 1.9 nM; in [2] it was 22 nM; in data set [3], 2 nM. For the same compound, the EC50 in data set [1] is > 4000 nM. The compound further returned a Cmax in data set [6] of 34 ng/mL. Also, the Tmax in [7] came to 0.5 h. The AUC(0-inf) in [8] was found to be 340 ng·h/mL; in [12] it was 79 ng·h/mL. The Vd in [9] was 3.1 L/kg. This compound also showed a clearance in data set [10] of 48.3 mL/min/kg. This compound also gave a half-life in [11] of 1.6 h. Further, the bioavailability in [13] was 5%.
With `CC(C)(C)c1ccc(-c2cnnc(Nc3ccc4c(c3)OCCO4)c2)cc1`, the EC50 in data set [1] is > 4000 nM. For the same compound, the IC50 in [2] is > 4000 nM; in data set [3], 780 nM.
As to `CC(C)(C)c1ccc(-c2ncnc(Nc3ccc4c(c3)OCCO4)n2)cc1`, the EC50 in data set [1] was > 4000 nM. Besides, the IC50 was > 4000 nM in data set [2] and 760 nM in data set [3].
As for `CC(C)(C)c1ccc(-c2nccc(Nc3ccc4c(c3)OCCO4)n2)cc1`, the EC50 in [1] was > 4000 nM. The IC50 in [2] and in data set [3] was > 4000 nM throughout.
On to `CC(C)(C)c1ccc(/C=C2\CCCN(c3ccc4c(c3)OCCO4)C2=O)cc1`, for which the EC50 in data set [1] is > 4000 nM. Moreover, the IC50 in [2] and in [3] was > 4000 nM throughout.
As to `FC(F)(F)c1ccc(-c2cc(Oc3ccc4cccnc4c3)ncn2)cc1`, the figures for the IC50 in [4] and in [5] were 4.2 nM and 3.7 nM, respectively. In [1], the EC50 is > 4000 nM. This compound also had a Cmax in data set [6] of 300 ng/mL. Besides, the Tmax in [7] turned out to be 1.2 h. In addition, the figures for the AUC(0-inf) in [8] and in [12] were 1590 ng·h/mL and 2040 ng·h/mL, respectively. Further, the Vd in data set [9] came to 3 L/kg. In addition, the half-life in data set [11] is 2.8 h. Besides, in [13], the bioavailability came out at 31%. Besides, the outcome in the data set with Rattus norvegicus was Active.
For the compound `CC(C)(C)c1ccc(-c2cc(Nc3ccc4c(c3)OCCO4)ccn2)cc1`, the EC50 in data set [1] is > 4000 nM. Further, the IC50 in [2] and in data set [3] was > 4000 nM each time.
